Results: ChEMBL document CHEMBL1158537, “Antibacterial activities of aminoglycoside antibiotics-derived cationic amphiphiles. Polyol-modified neomycin B-, kanamycin A-, amikacin-, and neamine-based amphiphiles with potent broad spectrum antibacterial activity” (2010)
≈ marks a conversion by molar mass, not a printed value.

Tests used:
[1] = tested on: Stenotrophomonas maltophilia; test: Antibacterial activity against Stenotrophomonas maltophilia CAN-ICU 62585 after 24 hrs by macrobroth dilution method; assay type: functional
How it was run: (§1)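 Broth macrodilution was run following CLSI methodology against ATCC reference strains and clinical isolates from the Canadian Intensive Care Unit (CAN-ICU) study, with Gram-positive and Gram-negative organisms tested. The value is the minimum inhibitory concentration, reported in μg/mL.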

Escherichia coli [2] = test: Antibacterial activity against gentamicin-resistant Escherichia coli ATCC 6174 after 24 hrs by macrobroth dilution method; assay type: functional
How it was run: (§2)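 Reference strains from the American Type Culture Collection were tested by broth macrodilution following CLSI methodology. The read-out was the minimum inhibitory concentration, reported in μg/mL. The same method was used for the Gram-positive and Gram-negative organisms.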

Acinetobacter baumannii = test: Antibacterial activity against Acinetobacter baumannii CAN-ICU 63169 after 24 hrs by macrobroth dilution method; assay type: functional; how it was run: as §1
Staphylococcus aureus [3] = test: Antibacterial activity against Staphylococcus aureus ATCC 29213 after 24 hrs by macrobroth dilution method; assay type: functional; how it was run: as §2
[4] = tested on: Staphylococcus epidermidis; test: Antibacterial activity against Staphylococcus epidermidis […] after 24 hrs by macrobroth dilution method; assay type: functional; how it was run: as §1
Streptococcus pneumoniae = test: Antibacterial activity against Streptococcus pneumoniae ATCC 49619 after 24 hrs by macrobroth dilution method; assay type: functional; how it was run: as §1
Pseudomonas aeruginosa [5] = test: Antibacterial activity against Pseudomonas aeruginosa CAN-ICU 62308 after 24 hrs by macrobroth dilution method; assay type: functional; how it was run: as §1
Klebsiella pneumoniae = test: Antibacterial activity against Klebsiella pneumoniae ATCC 13883 after 24 hrs by macrobroth dilution method; conditions: ATCC 13883, 24 h
Escherichia coli [6] = test: Antibacterial activity against Escherichia coli CAN-ICU 63074 after 24 hrs by macrobroth dilution method; assay type: functional; how it was run: as §1
Pseudomonas aeruginosa [7] = test: Antibacterial activity against Pseudomonas aeruginosa ATCC 27853 after 24 hrs by macrobroth dilution method; assay type: functional; how it was run: as §1
Staphylococcus aureus [8] = test: Antibacterial activity against methicillin-resistant Staphylococcus aureus ATCC 33592 after 24 hrs by macrobroth dilution method; assay type: functional; how it was run: as §2
Escherichia coli [9] = test: Antibacterial activity against Escherichia coli ATCC 25922 after 24 hrs by macrobroth dilution method; assay type: functional; how it was run: as §2
[10] = tested on: Staphylococcus epidermidis; test: Antibacterial activity against methicillin-resistant Staphylococcus epidermidis ATCC 14990 after 24 hrs by macrobroth dilution method; assay type: functional

| Compound | MIC ([1]; CAN-ICU 62585, 24 h) | MIC (Escherichia coli [2]; ATCC 6174, 24 h) | MIC (Acinetobacter baumannii; CAN-ICU 63169, 24 h) | MIC (Staphylococcus aureus [3]; ATCC 29213, 24 h) | MIC [4] | MIC (Streptococcus pneumoniae; ATCC 49619, 24 h) | MIC (Pseudomonas aeruginosa [5]; CAN-ICU 62308, 24 h) | MIC (Klebsiella pneumoniae) | MIC (Escherichia coli [6]; CAN-ICU 63074, 24 h) | MIC (Pseudomonas aeruginosa [7]; ATCC 27853, 24 h) | MIC (Staphylococcus aureus [8]; ATCC 33592, 24 h) | MIC (Escherichia coli [9]; ATCC 25922, 24 h) | MIC ([10]; ATCC 14990, 24 h) | also measured |
| --- | --- | --- | --- | --- | --- | --- | --- | --- | --- | --- | --- | --- | --- | --- |
| COC[C@H]1O[C@@H](O[C@@H]2[C@@H](OC)[C@H](N)C[C@H](N)[C@H]2O[C@H]2O[C@H](CN)[C@@H](OC)[C@H](OC)[C@H]2N)[C@H](OC)[C@@H]1O[C@H]1O[C@@H](CN)[C@@H](OC)[C@H](OC)[C@H]1N.O=C(O)C(F)(F)F | > 256 mg/L | > 256 mg/L | > 256 mg/L | > 256 mg/L | 256 mg/L | > 256 mg/L | > 256 mg/L | > 256 mg/L | > 256 mg/L | > 256 mg/L | > 256 mg/L | > 256 mg/L | > 256 mg/L |  |
| NC[C@@H]1O[C@H](O[C@H]2[C@@H](OC(=O)Nc3ccc(Cl)cc3)[C@H](O[C@@H]3[C@@H](OC(=O)Nc4ccc(Cl)cc4)[C@H](N)C[C@H](N)[C@H]3O[C@H]3O[C@H](CN)[C@@H](OC(=O)Nc4ccc(Cl)cc4)[C@H](OC(=O)Nc4ccc(Cl)cc4)[C@H]3N)O[C@@H]2COC(=O)Nc2ccc(Cl)cc2)[C@H](N)[C@@H](OC(=O)Nc2ccc(Cl)cc2)[C@@H]1OC(=O)Nc1ccc(Cl)cc1.O=C(O)C(F)(F)F | 128 mg/L | > 256 mg/L | > 256 mg/L | 64 mg/L | 16 mg/L | 128 mg/L | 256 mg/L | 256 mg/L | 256 mg/L | > 256 mg/L | 64 mg/L | > 256 mg/L | 32 mg/L |  |
| NC[C@@H]1O[C@H](O[C@H]2[C@@H](OC(=O)Nc3ccccc3)[C@H](O[C@@H]3[C@@H](OC(=O)Nc4ccccc4)[C@H](N)C[C@H](N)[C@H]3O[C@H]3O[C@H](CN)[C@@H](OC(=O)Nc4ccccc4)[C@H](OC(=O)Nc4ccccc4)[C@H]3N)O[C@@H]2COC(=O)Nc2ccccc2)[C@H](N)[C@@H](OC(=O)Nc2ccccc2)[C@@H]1OC(=O)Nc1ccccc1.O=C(O)C(F)(F)F | 4 mg/L | 16 mg/L | 32 mg/L | 1 mg/L | 0.5 mg/L | 16 mg/L | 128 mg/L | 256 mg/L | 16 mg/L | 256 mg/L | 1 mg/L | 32 mg/L | 0.5 mg/L |  |
| NC[C@@H]1O[C@@H](O[C@H]2[C@H](O)[C@@H](O[C@H]3O[C@H](CO)[C@@H](O)[C@H](N)[C@H]3O)[C@H](N)C[C@@H]2N)[C@@H](O)[C@H](O)[C@H]1O [KANAMYCIN A] | > 512 mg/L | 16 mg/L (≈ 33 µM) | 32 mg/L (≈ 66 µM) | 4 mg/L (≈ 8.26 µM) | 2 mg/L (≈ 4.13 µM) | 8 mg/L (≈ 16.5 µM) | > 512 mg/L | 1 mg/L (≈ 2.06 µM) | 32 mg/L (≈ 66 µM) | > 512 mg/L | > 512 mg/L | 8 mg/L (≈ 16.5 µM) | 128 mg/L (≈ 264 µM) |  |
| NCC[C@H](O)C(=O)N[C@@H]1C[C@H](N)[C@@H](O[C@H]2O[C@H](CN)[C@@H](O)[C@H](O)[C@H]2O)[C@H](O)[C@H]1O[C@H]1O[C@H](CO)[C@@H](O)[C@H](N)[C@H]1O [AMIKACIN] | > 512 mg/L | 2 mg/L (≈ 3.42 µM) | 128 mg/L (≈ 219 µM) | 4 mg/L (≈ 6.83 µM) | 1 mg/L (≈ 1.71 µM) | 8 mg/L (≈ 13.7 µM) | 128 mg/L (≈ 219 µM) | 0.5 mg/L (≈ 0.854 µM) | 32 mg/L (≈ 54.6 µM) | 4 mg/L (≈ 6.83 µM) | 8 mg/L (≈ 13.7 µM) | 4 mg/L (≈ 6.83 µM) | 2 mg/L (≈ 3.42 µM) |  |
| NC[C@@H]1O[C@H](O[C@H]2[C@@H](O)[C@H](O[C@@H]3[C@@H](O)[C@H](N)C[C@H](N)[C@H]3O[C@H]3O[C@H](CN)[C@@H](O)[C@H](O)[C@H]3N)O[C@@H]2CO)[C@H](N)[C@@H](O)[C@@H]1O [FRAMYCETIN] | > 512 mg/L | 8 mg/L (≈ 13 µM) | 64 mg/L (≈ 104 µM) | 1 mg/L (≈ 1.63 µM) | 0.25 mg/L (≈ 0.407 µM) | 32 mg/L (≈ 52.1 µM) | 512 mg/L (≈ 833 µM) | 1 mg/L (≈ 1.63 µM) |  | 512 mg/L (≈ 833 µM) | 256 mg/L (≈ 416 µM) | 4 mg/L (≈ 6.51 µM) | 0.5 mg/L (≈ 0.813 µM) |  |
| CC(C)(C)c1ccc(COC[C@H]2O[C@@H](O[C@@H]3[C@@H](OCc4ccc(C(C)(C)C)cc4)[C@H](N)C[C@H](N)[C@H]3O[C@H]3O[C@H](CN)[C@@H](OCc4ccc(C(C)(C)C)cc4)[C@H](OCc4ccc(C(C)(C)C)cc4)[C@H]3N)[C@H](OCc3ccc(C(C)(C)C)cc3)[C@@H]2O[C@H]2O[C@@H](CN)[C@@H](OCc3ccc(C(C)(C)C)cc3)[C@H](OCc3ccc(C(C)(C)C)cc3)[C@H]2N)cc1.O=C(O)C(F)(F)F | > 128 mg/L | 128 mg/L | > 128 mg/L | 128 mg/L | 64 mg/L | 256 mg/L | 128 mg/L | > 128 mg/L | 128 mg/L | 256 mg/L | 128 mg/L | 128 mg/L | 64 mg/L |  |
| NC[C@H]1OC(O[C@H]2[C@H](OCc3ccccc3)[C@@H](O[C@H]3O[C@H](COCc4ccccc4)[C@@H](OCc4ccccc4)[C@H](N)[C@H]3OCc3ccccc3)[C@H](N)C[C@@H]2N)[C@H](OCc2ccccc2)[C@@H](OCc2ccccc2)[C@@H]1OCc1ccccc1.O=C(O)C(F)(F)F (stereo partly specified) | > 64 mg/L | 32 mg/L | > 64 mg/L | 8 mg/L | 4 mg/L | 32 mg/L | > 64 mg/L | > 64 mg/L | 16 mg/L | > 64 mg/L | 8 mg/L | 32 mg/L | 8 mg/L |  |
| NC[C@@H]1O[C@H](O[C@H]2[C@@H](OCc3ccc(Cl)cc3)[C@H](O[C@@H]3[C@@H](OCc4ccc(Cl)cc4)[C@H](N)C[C@H](N)[C@H]3O[C@H]3O[C@H](CN)[C@@H](OCc4ccc(Cl)cc4)[C@H](OCc4ccc(Cl)cc4)[C@H]3N)O[C@@H]2COCc2ccc(Cl)cc2)[C@H](N)[C@@H](OCc2ccc(Cl)cc2)[C@@H]1OCc1ccc(Cl)cc1.O=C(O)C(F)(F)F | > 128 mg/L | > 128 mg/L | > 128 mg/L | 64 mg/L | 32 mg/L | 128 mg/L | > 128 mg/L | 128 mg/L | 64 mg/L | > 128 mg/L | 64 mg/L | 128 mg/L | 64 mg/L |  |
| NC[C@@H]1O[C@H](O[C@H]2[C@@H](OCc3ccccc3)[C@H](O[C@@H]3[C@@H](OCc4ccccc4)[C@H](N)C[C@H](N)[C@H]3O[C@H]3O[C@H](CN)[C@@H](OCc4ccccc4)[C@H](OCc4ccccc4)[C@H]3N)O[C@@H]2COCc2ccccc2)[C@H](N)[C@@H](OCc2ccccc2)[C@@H]1OCc1ccccc1.O=C(O)C(F)(F)F | 8 mg/L | 16 mg/L | 16 mg/L | 4 mg/L | 2 mg/L | 16 mg/L | 64 mg/L | 8 mg/L | 4 mg/L | 32 mg/L | 4 mg/L | 8 mg/L | 2 mg/L |  |
| GENTAMICIN |  |  |  |  | 0.25 mg/L |  |  |  |  |  |  |  |  | MIC [1]: > 512 mg/L; MIC (Escherichia coli [2]): 128 mg/L; MIC (Acinetobacter baumannii): 128 mg/L; MIC (Staphylococcus aureus [3]): 1 mg/L; MIC (Streptococcus pneumoniae): 4 mg/L; MIC (Pseudomonas aeruginosa [5]): 128 mg/L; MIC (Escherichia coli [6]): 8 mg/L; MIC (Pseudomonas aeruginosa [7]): 8 mg/L; MIC (Staphylococcus aureus [8]): 2 mg/L; MIC (Escherichia coli [9]): 1 mg/L; MIC [10]: 32 mg/L |
